The source of these data is ChEMBL document CHEMBL3871264, “Design of a novel thiophene inhibitor of 15-lipoxygenase-1 with both anti-inflammatory and neuroprotective properties” (Eur J Med Chem, 2016).

The source made the active and inactive calls. The rule behind the calls is not given here.

B1: Polyunsaturated fatty acid lipoxygenase ALOX15 (Homo sapiens), P16050 (protein)
chain: MGLYRIRVSTGASLYAGSNNQVQLWLVGQHGEAALGKRLWPARGKETELKVEVPEYLGPLLFVKLRKRHLLKDDAWFCNWISVQGPGAGDEVRFPCYRWVEGNGVLSLPEGTGRTVGEDPQGLFQKHREEELEERRKLYRWGNWKDGLILNMAGAKLYDLPVDERFLEDKRVDFEVSLAKGLADLAIKDSLNVLTCWKDLDDFNRIFWCGQSKLAERVRDSWKEDALFGYQFLNGANPVVLRRSAHLPARLVFPPGMEELQAQLEKELEGGTLFEADFSLLDGIKANVILCSQQHLAAPLVMLKLQPDGKLLPMVIQLQLPRTGSPPPPLFLPTDPPMAWLLAKCWVRSSDFQLHELQSHLLRGHLMAEVIVVATMRCLPSIHPIFKLIIPHLRYTLEINVRARTGLVSDMGIFDQIMSTGGGGHVQLLKQAGAFLTYSSFCPPDDLADRGLLGVKSSFYAQDALRLWEIIYRYVEGIVSLHYKTDVAVKDDPELQTWCREITEIGLQGAQDRGFPVSLQARDQVCHFVTMCIFTCTGQHASVHLGQLDWYSWVPNAPCTMRLPPPTTKDATLETVMATLPNFHQASLQMSITWQLGRRQPVMVAVGQHEEEYFSGPEPKAVLKKFREELAALDKEIEIRNAKLDMPYEYLRPSVVENSVAI

The target in one data set is T1, Polyunsaturated fatty acid lipoxygenase ALOX15 (Mus musculus) (UniProt P39654).
T1 sequence (whole entry): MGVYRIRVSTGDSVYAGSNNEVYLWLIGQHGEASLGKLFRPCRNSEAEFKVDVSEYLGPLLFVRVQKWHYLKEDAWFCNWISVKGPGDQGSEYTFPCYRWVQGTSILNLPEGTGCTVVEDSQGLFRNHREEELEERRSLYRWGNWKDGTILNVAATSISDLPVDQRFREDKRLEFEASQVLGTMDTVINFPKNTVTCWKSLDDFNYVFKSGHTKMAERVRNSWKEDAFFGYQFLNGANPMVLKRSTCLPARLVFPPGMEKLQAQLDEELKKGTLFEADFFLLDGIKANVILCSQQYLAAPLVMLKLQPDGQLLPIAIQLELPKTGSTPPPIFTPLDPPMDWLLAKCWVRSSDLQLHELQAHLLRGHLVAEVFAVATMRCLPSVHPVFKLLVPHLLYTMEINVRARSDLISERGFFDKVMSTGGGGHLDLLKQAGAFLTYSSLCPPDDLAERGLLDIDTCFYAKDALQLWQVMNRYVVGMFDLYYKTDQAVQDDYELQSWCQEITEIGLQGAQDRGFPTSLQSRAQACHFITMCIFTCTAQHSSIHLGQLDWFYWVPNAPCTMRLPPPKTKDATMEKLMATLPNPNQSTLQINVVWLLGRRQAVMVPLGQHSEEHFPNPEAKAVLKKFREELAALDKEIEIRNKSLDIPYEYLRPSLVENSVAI
The experiment in a line: Inhibition of 15-LOX-1 in mouse HT22 cells assessed as protection against glutamate-induced cell death by measuring increase in cell viability at 1 uM cotreated with glutamate measured for 16 to 20 hrs by MTT assay. It is filed as cell-based. As to conditions: HT-22, in the assay text read “14 to 16 hrs” for “16 to 20 hrs”. In outline:
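HT-22 cells were seeded at 8x10^3 per well and incubated overnight. They were challenged with 4 mM glutamate in DMEM/10% FCS. Inhibitor was given either with glutamate (1-20 µM; PD146176 at 1 µM) or added at 5 or 10 µM 2, 4, 6 or 8 h after glutamate. After 14-16 h, MTT was added at 0.5 mg/mL for 1 h at 37 °C. Formazan was dissolved in DMSO and read at 570 nm minus 630 nm background, expressed relative to control. Three experiments were run with 6-8 replicates each.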
On the technique in general: Tetrazolium dyes change colour on reduction, which living cells bring about.
With `c1ccc2c(c1)SCc1c-2[nH]c2ccccc12`, the inhibition result is “Active”.

Compound in the next data set: CCCCNC(=O)c1cc(-c2ccccc2)sc1N
The experiment in a line: Competitive inhibition of human 15-LOX-1 assessed as apparent Km at 15 uM by Lineweaver-Burk plot analysis (reference value: 9.1 +/- 3.4 microM).
Details: not given
In outline: (§1)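 Purified enzyme activity was read as UV absorbance at 234 nm of the product formed from linoleic acid substrate, in 96-well format. Substrate-dependence runs were done with and without inhibitor. Apparent Km and Vmax were derived from Lineweaver-Burk plots.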
Turning to B1, the Km – broadly, the substrate concentration at which the rate is half of its maximum – was determined as 38.2 µM.

The next data set has as its target T2, Polyunsaturated fatty acid lipoxygenase ALOX15 (Homo sapiens, UniProt P16050).
T2 sequence (P16050 whole entry): B1 chain
The experiment in a line: Inhibition of human 15-LOX-1 assessed as reduction in conversion of linoleic acid to 13(S)-HpODE incubated for 10 mins followed by linoleic acid addition by UV-absorbance analysis.
Details: not given
`CCCCNC(=O)c1c(N)sc(-c2ccccc2)c1C`: the IC50 (in general, the point on the concentration scale where inhibition reaches its midpoint) is > 50 µM. As to `Nc1sc(-c2ccccc2)cc1C(=O)NCCCCc1ccccc1`, the IC50 is 50 to 81.7 µM.

As for `CCCCNC(=O)c1cc(CCC)sc1N`, the IC50 was in the range of 50 to 65.4 µM. On the same count and under the same terms, to `CCCCNC(=O)c1c(N)sc(-c2ccc(Cl)cc2)c1CCCC` belongs > 50 µM; to `CCCCNC(=O)c1cc(CC)sc1N`, 50 to 65.3 µM; to `CCCCNC(=O)c1cc(-c2ccc(Br)cc2)sc1N`, 50 to 71.1 µM.

For the molecule `CCCCNC(=O)c1cc(C)sc1N`, the IC50 is 50 to 354 µM. For the molecule `CCCCN(CCCC)C(=O)c1cc(-c2ccccc2)sc1N`, the IC50 fell in the range of 50 to 152 µM. For the molecule `CCCCCc1cc(C(=O)NCCCC)c(N)s1`, the IC50 was in the range of 50 to 61.4 µM. As to `CCCCNC(=O)c1cc(-c2ccc(Cl)cc2)sc1N`, the IC50 fell in the range of 50 to 519 µM. Turning to `CCCCNC(=O)c1cc(Cc2ccccc2)sc1N`, the IC50 was in the range of 50 to 115 µM. On to `CCCCNC(=O)c1c(N)sc(-c2ccccc2)c1CCCC`, for which the IC50 is > 50 µM. `CCCCn1c(=O)[nH]c2sc(-c3ccccc3)cc2c1=O`: the IC50 lay in the range of 50 to 67.3 µM.

A further data set deals with T1, Polyunsaturated fatty acid lipoxygenase ALOX15 (Mus musculus). The experiment in a line: Inhibition of 15-LOX-1 in mouse HT22 cells assessed as protection against glutamate-induced cell impedance at 1 uM cotreated with glutamate up to 16 hrs by real time cell viability assay. It is filed as cell-based. Particulars: HT-22. In outline: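 HT-22 cells were seeded at 8x10^3 per well, incubated overnight, then given 4 mM glutamate. Inhibitor was either co-applied (1-20 µM; PD146176 at 1 µM) or added at 10 µM 2, 4, 6 or 8 h after glutamate. Impedance was recorded in real time for 16-20 h, with cell index normalized just before glutamate addition.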
For `c1ccc2c(c1)SCc1c-2[nH]c2ccccc12`, the inhibition result was “Active”.

The target is the same in a further data set. The experiment in a line: Inhibition of 15-LOX-1 in mouse HT22 cells assessed as inhibition of glutamate-induced lipid peroxidation at 1 uM incubated for 14 to 16 hrs by BODIPY 581/591 C11 staining based FACS analysis. It is filed as cell-based. Particulars: HT-22. A digest of the protocol: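 HT-22 cells were seeded at 5x10^4 per well and incubated overnight. They were then exposed to 4 mM glutamate in DMEM/10% FCS, with or without 10 µM test inhibitor or 1 µM PD146176, for 6-7 h or 14-16 h. Cells were stained with BODIPY 581/591 C11 at 2 µM final for 1 h at 37 °C. The red-to-green fluorescence shift was read by flow cytometry (488 nm excitation). At least 3 experiments were run, each in triplicate.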
(In general: Flow cytometry measures light scatter and fluorescence of single cells or particles in a stream.)
For `c1ccc2c(c1)SCc1c-2[nH]c2ccccc12`, the inhibition result was “Active”.

Compound in a further data set: CCCCNC(=O)c1cc(-c2ccccc2)sc1N
The experiment in a line: Competitive inhibition of human 15-LOX-1 assessed as apparent Km at 5 uM by Lineweaver-Burk plot analysis (reference value: 9.1 +/- 3.4 microM).
Details: not given
A digest of the protocol: as §1
With B1, the Km was 14.2 µM.
